The list is not random: actives were taken first. Their share in the collection is about 1.8%.
M5 PAM = human M5 muscarinic receptor positive allosteric modulators, primary screen, CHO-K1 cells, Fluo-8 calcium fluorescence. Muscarinic acetylcholine receptor M5 (Homo sapiens), P08912. CHO-K1 hM5, ACh EC20 PAM; 0% = ACh EC20, 100% = ACh EC100. activation, % at 3 µM. 360,000 tested, 0.3% active. AID 624038, 2012;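 active means activation above the run cutoff, the mean activation of all test compounds plus 3 SD, cut at about 18% in these data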
Target sequence (P08912 whole entry, looked up): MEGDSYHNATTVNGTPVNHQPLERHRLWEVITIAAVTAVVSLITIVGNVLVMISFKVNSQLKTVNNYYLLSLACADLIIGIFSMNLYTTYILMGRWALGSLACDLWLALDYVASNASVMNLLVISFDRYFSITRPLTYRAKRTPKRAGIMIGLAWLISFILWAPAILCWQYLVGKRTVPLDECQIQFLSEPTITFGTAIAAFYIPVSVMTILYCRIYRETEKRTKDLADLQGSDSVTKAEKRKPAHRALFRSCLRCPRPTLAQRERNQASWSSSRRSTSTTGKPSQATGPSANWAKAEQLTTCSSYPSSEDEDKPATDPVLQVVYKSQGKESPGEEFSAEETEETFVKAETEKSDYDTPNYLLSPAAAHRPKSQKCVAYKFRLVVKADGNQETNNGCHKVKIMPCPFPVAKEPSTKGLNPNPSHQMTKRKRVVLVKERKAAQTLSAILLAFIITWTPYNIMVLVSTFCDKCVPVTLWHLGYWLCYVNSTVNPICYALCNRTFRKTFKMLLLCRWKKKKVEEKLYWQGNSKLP
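System: CHO-K1 cell line with stable human muscarinic M5 receptor expression | Also added: EC20 acetylcholine as agonist stimulus | Compound: One concentration, 3 µM final (nominal) | Timing: Fluo-8 loading 80 min at 37 °C plus 30 min room temperature | Measured by: Fluo-8 calcium dye fluorescence, kinetic read | Read-out basis: % activation, ACh-normalized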
M5 antag = human M5 muscarinic receptor antagonists, primary screen, CHO cells, Fluo-8 calcium fluorescence; CHO-hM5 cells, ACh EC80; inhibition, % at 3 µM; 360,000 tested, 0.59% active;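 active means inhibition above a per-plate cutoff, the mean of that plate's test compounds plus 3 SD, cut at about 27% in these data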;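 further: 0% = acetylcholine EC80 with DMSO and 100% = DMSO without agonist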
CHRM4 PAM = human M4 muscarinic receptor positive allosteric modulators, primary screen, CHO-K1 cells, Fluo-8 calcium fluorescence. AID 624126, 2012. Muscarinic acetylcholine receptor M4 (Homo sapiens), P08173. CHO-K1 hM4/Gqi5, ACh EC20; 0% = ACh EC20, 100% = maximal ACh. 360,000 tested, 0.4% active. activation, % at 3 µM;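 active means activation above its plate's cutoff, the mean activation of sample wells plus 3 SD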
M4 ag = human M4 muscarinic receptor agonists, primary screen, CHO-K1 cells, Fluo-8 calcium fluorescence; 360,000 tested, 0.14% active; Muscarinic acetylcholine receptor M4 (Homo sapiens), P08173; CHO-K1 hM4/Gqi5; vehicle 0%, full acetylcholine response 100%; activation, % at 3 µM;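 active means activation above the run mean over all test wells plus 3 SD, cut at about 32% in these data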;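 further: peak over basal fluorescence ratio per well then scaled between controls; 0% = DMSO wells and 100% = acetylcholine at EC100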
CHRM5 agonist = human M5 muscarinic receptor agonists, primary screen, CHO-K1 cells, Fluo-8 calcium fluorescence; 360,000 tested, 0.19% active; AID 624037, 2012; activation, % at 3 µM; Muscarinic acetylcholine receptor M5 (Homo sapiens), P08912; CHO-K1 hM5 cells; 0% DMSO wells, 100% maximal acetylcholine response;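 active means activation above the run's mean over test compounds plus 3 SD, cut at about 23% in these data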;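 further: signal is peak over basal fluorescence ratio across the kinetic read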
M4 antag = human M4 muscarinic receptor antagonists, primary screen, CHO cells, Fluo-8 calcium fluorescence; CHO-hM4 cells, ACh EC80; inhibition, % at 3 µM; 360,000 tested, 0.73% active;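 active means inhibition above its plate's cutoff, the mean inhibition of sample wells plus 3 SD, cut at about 27% in these data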;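 further: 0% = acetylcholine EC80 with DMSO and 100% = DMSO without agonist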
Active calls of the source: *.

SMILES	M5 PAM	M5 antag	CHRM4 PAM	M4 ag	CHRM5 agonist	M4 antag
CC1CC2C3CCC4=CC(=O)C=CC4(C)C3(F)C(O)CC2(C)C1(O)C(=O)CO (stereo not given)	3	8	16	1	-1	9
O=C(CSc1nnc(COc2cccc3cccnc23)o1)N1CCc2ccccc21	-9	28*	13	1	-3	5
C=CC[C@@H](CC(=O)N(CCO)Cc1ccccc1)C(=O)N[C@H](COC(=O)[C@@H](CC=C)Cc1ccc(F)cc1)Cc1ccccc1	-25	18	-12	11	-2	31*
O=C(COC(=O)c1ccc[nH]c1=O)Nc1ccc(N2CCCCC2)cc1	3	5	-2	1	2	-1
Cc1ccc(-c2nc(C=Nc3ccccc3)c(O)o2)cc1	-2	-14	1	2	-7	-5
CN(C)CCNC(=O)c1cccc(S(=O)(=O)Nc2ccc(F)cc2)c1	8	0	11	1	-4	15
COc1cc2cc(C(=O)NCCc3c[nH]c4ccccc34)c(N)nc2cc1OC	-22	25	-3	33*	24*	7
C=CCC1(C)C(=O)N(c2ccccc2)c2ccccc21 (stereo not given)	2	-4	1	-2	-2	1
COCCCn1cc(CN2CC(N3CCCCC3)CS2(=O)=O)nn1 (stereo not given)	6	-3	13	0	-2	-7
NC(=O)CC(NC(=O)Cc1cccc2ccccc12)c1ccc(NC2CC3CCC2C3)c([N+](=O)[O-])c1 (stereo not given)	19*	-7	10	-1	5	0
CCn1c(=O)c(=O)[nH]c2cc(C(=O)NC3CCCc4ccccc43)ccc21 (stereo not given)	0	-1	36*	-2	2	14
CC(=O)CCc1ccc(OCCCCN2CCC(Cc3ccccc3)CC2)cc1	-30	25	-27	4	-15	75*
CCc1ccc(C2CC(c3ccccc3Cl)Nc3nc(N)nn32)cc1 (stereo not given)	-5	3	9	13	24*	1
CCC(C(=O)Nc1ccc(C(=O)N2CCCC2)cc1)c1ccccc1 (stereo not given)	-16	17	-8	13	23	6
CC1CCCN(C(=O)CCNS(=O)(=O)c2ccc3c(c2)c(=O)n(C)c(=O)n3C)C1 (stereo not given)	7	-4	15*	1	-1	-1
C(#CCN1CCCC1)CC(c1ccccc1)c1ccccc1	-21	75*	-23	9	-7	69*
N#Cc1c(C(F)(F)F)cc(-c2ccco2)nc1SCc1ccccn1	-11	27	-8	56*	12	21
CCNC(=S)N/N=C/c1cc(C)ccc1C	-7	1	6	-3	-5	-6
CCc1ccc(-c2nc(CN3CCC(C(=O)N4CCN(c5ccccn5)CC4)CC3)c(C)o2)cc1	-8	6	-13	7	-6	-1
Cc1cccc(OCC(=O)Nc2ccc(N3CCN(C(=O)c4ccco4)CC3)cc2)c1	-26	27*	-10	28	10	12
CCNC(=O)C1CCCN(C(=O)c2ccc(C#N)cc2)CC1 (stereo not given)	-2	5	4	0	-1	-1
O=C(CS(=O)(=O)Nc1ccc(F)cc1Cl)Nc1ccc(F)cc1Cl	-8	10	-7	7	3	8
C/C(=N\NC(=O)CSc1nc2ccccc2s1)c1ccco1	21*	8	5	1	1	2
N#Cc1cccc(C(=O)C(=O)N2CCCN(Cc3ccc(F)cc3)CC2)c1	-1	2	-4	2	0	8
CC(C)CC(N)c1csc(NC(=O)C(c2ccccc2)c2ccccc2)n1 (stereo not given)	4	3	1	21	9	10
S=C(NCc1ccc(Cl)cc1)Nc1ccccc1	-4	10	-5	11	2	-9
